PubChem BioAssay AID1216 (Sanford-Burnham Center for Chemical Genomics, 2008)
The whole screen tested about 190,000 compounds, of which about 660 (0.35%) were called active. This is one part of a sample in which actives are shown more often than they occur. A number with no mark means an inactive call.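 How the source made its calls: active means activation factor of 2 or more at 20 µM; inactive means the rest.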

Each compound was assayed against Mannose-6-phosphate isomerase (Homo sapiens) (UniProt P34949) (assay: MPI activation at elevated mannose 6-phosphate – biochemical, fluorescence intensity, near-saturating mannose 6-phosphate, primary screen (AID 1216)). Conditions: coupled PMI enzyme assay, resazurin fluorescence, 20 min; at 20 µM; hits give high values; 1 = untreated enzyme, 0 = substrate-free blank.
Sequence of Mannose-6-phosphate isomerase (Homo sapiens) (P34949 whole entry, looked up): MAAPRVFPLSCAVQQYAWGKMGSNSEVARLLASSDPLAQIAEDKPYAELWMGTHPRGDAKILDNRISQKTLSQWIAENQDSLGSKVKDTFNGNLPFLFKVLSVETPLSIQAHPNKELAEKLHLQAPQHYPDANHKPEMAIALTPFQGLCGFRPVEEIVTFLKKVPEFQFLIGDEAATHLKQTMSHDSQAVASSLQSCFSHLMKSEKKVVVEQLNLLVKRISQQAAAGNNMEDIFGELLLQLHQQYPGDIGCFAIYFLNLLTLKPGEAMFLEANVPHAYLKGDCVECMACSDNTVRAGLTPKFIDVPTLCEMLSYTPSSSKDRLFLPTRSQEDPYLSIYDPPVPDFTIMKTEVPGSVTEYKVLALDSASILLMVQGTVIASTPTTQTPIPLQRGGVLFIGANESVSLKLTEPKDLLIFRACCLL
Procedure, shortened: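 Test system: human phosphomannose isomerase with PGI, G6PDH, diaphorase coupling enzymes; amount: 15 ng/mL PMI; incubation: enzyme reaction with compound 20 min at room temperature; technique: resorufin fluorescence (Ex 544/Em 590 nm) from resazurin via diaphorase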
Compound `CS/C(=C\[N+](=O)[O-])Nc1ccc(C)cc1` has an activation factor of 1.
`O=C(CN1CCN(CC(=O)Nc2ccc3c(c2)OCO3)CC1)Nc1ccc(F)cc1` was tested, and the activation factor was 1.
With `S=c1[nH]nc(NCCc2ccccc2)s1` the activation factor was 2.1 (active).
Compound `CCCCn1c(O)c(N=NC(=O)Cn2c(C(F)(F)F)nc3ccccc32)c2ccccc21` has an activation factor of 1.
`COc1ccc(OC)c(NC(=O)CN(Cc2ccc(Cl)cc2)S(C)(=O)=O)c1` was tested, and the activation factor was 0.8.
For `Cc1ccnc(NC(=O)CCC(=O)N(CC(=O)NCc2ccccc2)Cc2ccco2)c1`, the activation factor was 0.9.
Work on `Cc1ccc(NC(=O)N2CCSc3ccccc32)cc1` yielded an activation factor of 0.9.
`O=C1CC(c2ccccc2)C(=O)N1c1cccc(O)c1` (configuration not stated) showed an activation factor of 0.9.
`CCN(CC)S(=O)(=O)c1cc([N+](=O)[O-])ccc1N=Nc1c(O)n(C)c2ccccc12` showed an activation factor of 1.1.
`COc1ccc(-n2nc(C(=O)Nc3cc(OC)c(OC)c(OC)c3)c3ccccc3c2=O)c(OC)c1` gave an activation factor of 0.9.
`COC(=O)C(NS(=O)(=O)c1ccc(F)cc1)c1ccccc1` (configuration not stated) showed an activation factor of 0.9.
`c1ccc2[nH]c(-c3nc4ccccc4[nH]3)nc2c1` showed an activation factor of 1.1.
`O=C(CSc1nnc(-c2ccc([N+](=O)[O-])cc2)o1)Nc1ccccn1` showed an activation factor of 1.
`Cc1cc(/C=C2/NC(=O)NC2=O)c(C)n1-c1cccnc1` showed an activation factor of 0.9.
With `CCOC(=O)/C(=N\Nc1cc(Cl)ccc1Cl)N1CCN(C)CC1` the activation factor was 1.
With `COc1ccc(NC(=O)C(C)SCc2ccccc2)cc1` (configuration not stated) the activation factor was 1.
Compound `OCC1(Cc2ccccc2C(F)(F)F)CCN(Cc2cccc3cnccc23)CC1` has an activation factor of 0.9.
`Cc1ccc(N(CCC(=O)O)S(=O)(=O)c2cccc(C(F)(F)F)c2)cc1` gave an activation factor of 1.1.
`CCn1c(N)c(Br)c(=O)[nH]c1=O` was tested, and the activation factor was 1.1.
Work on `COc1ccc(Br)cc1/C=N/NC(=O)c1cccc(S(=O)(=O)N2CCOCC2)c1` yielded an activation factor of 1.
In the case of `COc1ccc(N/N=C2/CCCCC2=O)cc1`, the activation factor was 2 (active).
`O=S1(=O)CC/C(=N\Nc2ccc(F)cc2)c2ccsc21` was tested, and the activation factor was 2.6 (active).
In the case of `COc1ccc(C2CC(c3cccs3)=NN2C(=O)CSc2nncs2)cc1OC` (configuration not stated), the activation factor was 1.
For `C(=N/Nc1cc(N2CCOCC2)nc(N2CCOCC2)n1)/c1ccccc1`, the activation factor was 0.4.
In the case of `CCOC(=O)Cn1c(N)c(C(=O)OC)sc1=S`, the activation factor was 1.1.
`CC(C)(C)c1ccc(/C=C/C(=O)Nc2ncccn2)cc1` showed an activation factor of 0.8.
Compound `COc1ccccc1NC(=S)N1CCN(C(c2ccccc2)c2ccccc2)CC1` has an activation factor of 1.
`Cc1c(-c2cccc(Cl)c2)nc2ccccc2c1C(=O)OCC(=O)N(C)C1CCS(=O)(=O)C1` (configuration not stated) was tested, and the activation factor was 1.
Compound `CC(C)(C)C(=O)c1cnc(Nc2ccccc2)s1` has an activation factor of 1.
`CCCCN=C1C([N+](=O)[O-])=CC=C2C1=NC1(CCCCC1)N2O` showed an activation factor of 0.5.
Compound `Cc1ccc(N/C(N)=N/c2nc(C(F)(F)F)cc(C(F)(F)F)n2)cc1` has an activation factor of 1.1.
With `CCOC(=O)c1[nH]ncc1CN1CCCC(C(=O)c2ccc(OC)cc2C)C1` (configuration not stated) the activation factor was 1.1.
`NC(=O)CC[C@@H]1NC(=O)[C@@H]2CCCN2C(=O)c2cc([N+](=O)[O-])cc(F)c2NCCC[C@@H](C(N)=O)NC1=O` gave an activation factor of 1.
Compound `CSc1ncccc1C(=O)OCc1ccc(Br)cc1` has an activation factor of 1.
In the case of `COc1ccc(-c2nn(-c3ccccc3)cc2CN2CCCO2)c(F)c1`, the activation factor was 1.
For `CCc1cc2cc(OC)ccc2nc1SCC(=O)Nc1cc(OC)c(OC)cc1C(=O)O`, the activation factor was 0.8.
For `CC(CC(=O)Nc1ccccc1)n1ccnc1` (configuration not stated), the activation factor was 1.
`CCN(CC)CCN1C(=O)C(=O)/C(=C(/O)c2cnn(-c3ccccc3)c2C)C1c1cccs1` (configuration not stated) was tested, and the activation factor was 2 (active).
In the case of `O=C(CN1CCN(c2ccccc2F)CC1)c1ccc2c(c1)OCO2`, the activation factor was 2 (active).
`COc1ccccc1N(C)S(=O)(=O)c1ccc(Cl)c(C(=O)N2CCC(C(N)=O)CC2)c1` gave an activation factor of 1.1.
`CCOC(=O)C1(O)CC(C)=NN1C(=O)c1cccc(Br)c1` (configuration not stated) was tested, and the activation factor was 1.1.
With `CCO[C@@H]1OC(C(=O)NCc2nc3ccccc3[nH]2)=C[C@H](C2CCCCC2)[C@H]1CCCO` the activation factor was 0.9.
`COC(=O)c1sc2[nH]c(=S)n(N)c(=O)c2c1C` was tested, and the activation factor was 2 (active).
For `C=CCNC(=O)c1ccccc1NC(=O)c1ccc(Cl)c(S(=O)(=O)Nc2cccc(C)c2C)c1`, the activation factor was 1.
With `CCOC(=O)C(CC)/C(C)=N\NC(=O)c1cccc(C)c1` (configuration not stated) the activation factor was 0.9.
With `CCN(CC)CCN1C(=O)C(=O)/C(=C(/O)c2ccc(OC)c(OC)c2)C1c1ccccn1` (configuration not stated) the activation factor was 1.2.
Work on `Cc1ccc(N/C=C/C(=O)c2ccccc2)cc1C` yielded an activation factor of 1.1.
`CCc1cccc(CC)c1NC(=S)NCc1ccc2[nH]c(C)cc2c1` was tested, and the activation factor was 0.9.
Work on `COc1cccc(CN2CCNC(=O)C2CC(=O)N(C)CCc2ccccn2)c1` (configuration not stated) yielded an activation factor of 0.7.
In the case of `Cc1cc(C)c(OCCN2CC(C)OC(C)C2)c(Br)c1` (configuration not stated), the activation factor was 0.9.
`O=C(Nc1cccnc1)c1cc2cc(Br)ccc2oc1=O` gave an activation factor of 1.1.
`O=C(/C=C\NCC(=O)c1ccccc1)c1ccccc1` was tested, and the activation factor was 2.5 (active).
`O=C(Nc1ccccc1N1CCN(C(=O)c2ccccc2)CC1)c1ccc2c(c1)OCO2` gave an activation factor of 0.9.
Compound `CC(C)C(=O)Nc1ccc2oc(=O)ccc2c1` has an activation factor of 1.
Work on `Cc1cccc(C)c1NC(=S)N(Cc1cccnc1)Cc1ccccc1Cl` yielded an activation factor of 0.8.
`COc1ccc(Cc2nnnn2CC(=O)O)cc1` gave an activation factor of 1.1.
`N=c1c2c3c(sc2ncn1N)CCCC3` was tested, and the activation factor was 0.9.
For `CCOC(=O)C1=C(C)NC(SC)=NC1c1ccccc1` (configuration not stated), the activation factor was 2.7 (active).
`CCOc1ccc(C2c3[nH]c4ccccc4c3CCN2Cc2cn(CC)nc2C)cc1` (configuration not stated) showed an activation factor of 0.8.
For `CCCCC(NS(=O)(=O)c1ccc(C)cc1)C(=O)Oc1ccc2c3c(c(=O)oc2c1)CCC3` (configuration not stated), the activation factor was 0.9.
For `Cc1ccc(N/N=C2\COC(C)(C)CC2=O)cc1`, the activation factor was 1.9.
Work on `COc1cccc2cc(/C(C)=N/NC(=O)c3ccco3)oc12` yielded an activation factor of 1.1.
In the case of `CN(C)CCCSc1ccccc1NC(=O)/C=C/c1ccccc1`, the activation factor was 1.
In the case of `O=C(CNCc1ccc(Cl)cc1)Nc1cccc(C(=O)O)c1`, the activation factor was 1.1.
In the case of `COC(=O)Cc1cc(=O)n(-c2nc3ccccc3s2)[nH]1`, the activation factor was 2 (active).
`C=C1c2cc(CC)ccc2NC(=O)N1c1ccc(C)cc1` was tested, and the activation factor was 2.1 (active).
For `COC(=O)Cc1nc2ccccc2[nH]1`, the activation factor was 1.
Compound `COc1cc(OC)cc(C(=O)OCC(=O)Nc2ccc(F)cc2F)c1` has an activation factor of 0.9.
With `Cc1cc(C(=O)N/N=C/c2ccc(N3CCOCC3)cc2)c(C)o1` the activation factor was 1.1.
`O=c1[nH]cnc2c1c(-c1ccccc1)cn2-c1ccc(F)cc1` was tested, and the activation factor was 1.
`CCc1cccc(C)c1NC(=S)N(CCCN1CCN(C)CC1)Cc1cccs1` showed an activation factor of 1.
In the case of `OCC(O)CN(c1ccccc1)c1ccccc1` (configuration not stated), the activation factor was 1.
For `COc1ccc(NC(=O)COc2ccc(C(=O)OCC(=O)N(C)C3CCS(=O)(=O)C3)cc2OC)cc1` (configuration not stated), the activation factor was 1.1.
For `S=c1ccc2ccccc2[nH]1`, the activation factor was 2.8 (active).
With `O=C(CO/N=C/c1ccccc1OC(F)F)NC1CCCC1` the activation factor was 1.1.
Compound `O=C(N/C(=C\c1ccc(F)cc1)C(=O)N1CCCCCC1)c1ccccc1` has an activation factor of 0.9.
Work on `CCC(=O)NC(=Nc1nc2ccccc2s1)NC(=O)CC` yielded an activation factor of 1.1.
